The source of these data is ChEMBL document CHEMBL1135426, “Synthesis, receptor potency, and selectivity of halogenated diphenylpiperidines as serotonin 5-HT2A ligands for PET or SPECT brain imaging” (J Med Chem, 2002).

Assay [1] concerns the target D(2) dopamine receptor (Rattus norvegicus, UniProt P61169). Description: Binding affinity (Ki) at Dopamine receptor D2 using rat caudate cells with nemonapride (0.075 nM) as a radioligand and […] as a blank agent. In short, it runs like this:
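Rat caudate-putamen homogenate incubated with 75 pM [3H]nemonapride at 30 °C for 90 min. Nonspecific binding defined with 10 µM haloperidol. Bound radioactivity collected on glass fiber filters and counted. IC50 ± SE from ≥6-concentration inhibition curves, converted to Ki by Cheng-Prusoff using the radioligand Kd.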

In assay [2] the target is T1, Adrenergic receptor alpha-2 (Rattus norvegicus, UniProt P22086+P19328+P22909).
T1 sequence (P22086 whole entry): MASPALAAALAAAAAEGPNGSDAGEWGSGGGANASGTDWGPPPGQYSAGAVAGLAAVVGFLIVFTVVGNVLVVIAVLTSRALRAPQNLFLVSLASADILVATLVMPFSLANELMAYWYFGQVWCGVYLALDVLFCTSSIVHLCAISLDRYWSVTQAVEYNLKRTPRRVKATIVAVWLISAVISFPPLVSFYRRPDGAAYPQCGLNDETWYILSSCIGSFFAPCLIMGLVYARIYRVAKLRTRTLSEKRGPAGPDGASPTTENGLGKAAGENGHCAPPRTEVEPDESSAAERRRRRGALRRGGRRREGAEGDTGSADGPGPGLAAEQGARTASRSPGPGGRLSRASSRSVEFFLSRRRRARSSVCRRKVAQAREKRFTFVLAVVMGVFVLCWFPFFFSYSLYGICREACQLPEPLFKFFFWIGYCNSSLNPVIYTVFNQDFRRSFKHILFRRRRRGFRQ
T1 sequence (P19328 whole entry): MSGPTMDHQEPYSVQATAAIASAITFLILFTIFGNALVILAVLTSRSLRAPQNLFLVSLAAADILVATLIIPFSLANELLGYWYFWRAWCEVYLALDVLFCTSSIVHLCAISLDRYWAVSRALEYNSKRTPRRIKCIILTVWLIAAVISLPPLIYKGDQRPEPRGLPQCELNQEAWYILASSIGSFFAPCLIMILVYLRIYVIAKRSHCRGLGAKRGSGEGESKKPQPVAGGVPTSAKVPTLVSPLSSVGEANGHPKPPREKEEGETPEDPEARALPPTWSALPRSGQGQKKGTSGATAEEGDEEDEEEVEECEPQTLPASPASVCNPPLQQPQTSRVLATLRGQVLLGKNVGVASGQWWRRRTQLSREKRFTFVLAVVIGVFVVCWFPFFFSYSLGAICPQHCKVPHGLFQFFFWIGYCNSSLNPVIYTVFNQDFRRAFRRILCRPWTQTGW
T1 sequence (P22909 whole entry): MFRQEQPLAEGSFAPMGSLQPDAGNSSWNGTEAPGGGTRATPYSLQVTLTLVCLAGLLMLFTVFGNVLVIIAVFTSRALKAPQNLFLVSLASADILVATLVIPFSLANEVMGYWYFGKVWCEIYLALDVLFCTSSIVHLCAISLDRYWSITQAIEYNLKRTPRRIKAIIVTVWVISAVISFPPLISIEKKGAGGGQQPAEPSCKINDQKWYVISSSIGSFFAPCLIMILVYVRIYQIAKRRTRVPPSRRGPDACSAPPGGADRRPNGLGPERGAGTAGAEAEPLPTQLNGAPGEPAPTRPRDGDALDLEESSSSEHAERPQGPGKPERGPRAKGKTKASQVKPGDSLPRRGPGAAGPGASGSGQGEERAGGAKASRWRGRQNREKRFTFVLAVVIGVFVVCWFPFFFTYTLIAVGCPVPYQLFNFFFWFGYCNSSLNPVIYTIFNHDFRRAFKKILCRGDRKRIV
Nature of the assay: Binding affinity (Ki) at Alpha-2 adrenergic receptor homogenates of whole rat brain were incubated [3H]MK-912 for 80 min at room temperature, using […] as the blank agent. It is filed as tissue-based. In short, it runs like this: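 Whole rat brain homogenate (minus cerebellum) with 1.0 nM [3H]MK-912, 80 min at room temperature. 10 µM phentolamine defines nonspecific binding. Filter harvest and scintillation counting. Concentration-inhibition curves (≥6 concentrations) give IC50 ± SE, converted to Ki via Cheng-Prusoff with the radioligand's apparent Kd.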

The target in assay [3] is 5-hydroxytryptamine receptor 6 (Homo sapiens, UniProt P50406). Nature of the assay: Tested on cell membranes from transfected cells selectively expressing human 5-hydroxytryptamine 6 receptor incubated with 1 nM [3H]LSD. In short, it runs like this:
(§1)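 Membranes (1-10 µg protein) from transfected cells expressing human 5-HT6 or 5-HT7, incubated with 1 nM [3H]LSD, room temperature, 90 min, in the dark. 10 µM clozapine as blank. Filter harvest and tritium counting. IC50 from multi-concentration competition, converted to Ki via Cheng-Prusoff.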

Assay [4] addresses T2, 5-hydroxytryptamine receptor 2C (Homo sapiens, UniProt P28335).
T2 sequence (P28335 whole entry): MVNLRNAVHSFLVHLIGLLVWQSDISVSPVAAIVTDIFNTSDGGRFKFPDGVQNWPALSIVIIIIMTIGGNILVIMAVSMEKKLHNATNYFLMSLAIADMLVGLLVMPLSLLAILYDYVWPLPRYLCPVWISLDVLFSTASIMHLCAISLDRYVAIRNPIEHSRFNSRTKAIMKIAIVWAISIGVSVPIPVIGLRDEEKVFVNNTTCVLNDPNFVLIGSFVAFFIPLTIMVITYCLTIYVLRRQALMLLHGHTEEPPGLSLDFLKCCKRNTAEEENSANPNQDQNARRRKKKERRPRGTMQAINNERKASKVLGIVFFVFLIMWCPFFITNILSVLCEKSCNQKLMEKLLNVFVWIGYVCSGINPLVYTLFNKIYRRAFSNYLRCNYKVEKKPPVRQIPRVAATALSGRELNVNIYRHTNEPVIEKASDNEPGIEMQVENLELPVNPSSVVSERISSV
Nature of the assay: Tested on transfected cell membranes selectively expressing human 5-hydroxytryptamine 2C receptor using [3H]mesulergine. The essentials:
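Transfected cell membranes expressing human 5-HT2C, incubated with 0.80 nM [3H]mesulergine at room temperature for 60 min. Nonspecific binding with 10 µM clozapine. Filtration and scintillation counting. IC50 ± SE from concentration-inhibition curves, converted to Ki by Cheng-Prusoff using the radioligand Kd.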

Assay [5] concerns the target 5-hydroxytryptamine receptor 7 (Homo sapiens, UniProt P34969). Description: Tested on cell membranes from transfected cells selectively expressing human 5-hydroxytryptamine 7 receptor incubated with 1 nM [3H]LSD. The essentials: as §1
For assay [6], the target named is 5-hydroxytryptamine receptor 2A (Homo sapiens, UniProt P28223). Description: Tested on genetically transfected COS7 cell membranes selectively expressing human 5-hydroxytryptamine 2A receptor, using [3H]ketanserin as radioligand. Format: cell-based, COS-7. In short, it runs like this:
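Membranes of transfected COS-7 cells expressing human 5-HT2A, with 1.0 nM [3H]ketanserin, room temperature, 60 min. 10 µM altanserin as blank. Filtration and scintillation counting. Competition curves over ≥6 concentrations yield IC50 ± SE. Ki obtained by Cheng-Prusoff from the radioligand apparent Kd.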

5-hydroxytryptamine receptor 7, sequence (P34969 whole entry): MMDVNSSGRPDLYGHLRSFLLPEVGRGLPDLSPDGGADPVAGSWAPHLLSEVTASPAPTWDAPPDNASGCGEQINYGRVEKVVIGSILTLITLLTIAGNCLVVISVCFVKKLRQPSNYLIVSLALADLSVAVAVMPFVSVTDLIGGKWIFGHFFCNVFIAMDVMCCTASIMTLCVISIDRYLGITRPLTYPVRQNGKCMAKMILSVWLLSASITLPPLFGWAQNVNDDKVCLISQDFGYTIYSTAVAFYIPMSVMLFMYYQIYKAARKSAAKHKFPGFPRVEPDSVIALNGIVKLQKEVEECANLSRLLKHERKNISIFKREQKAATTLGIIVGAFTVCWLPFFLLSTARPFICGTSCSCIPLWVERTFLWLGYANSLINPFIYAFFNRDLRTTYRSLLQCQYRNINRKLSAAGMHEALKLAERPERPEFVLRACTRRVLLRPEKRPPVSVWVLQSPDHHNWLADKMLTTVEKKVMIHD
5-hydroxytryptamine receptor 6, sequence (P50406 whole entry): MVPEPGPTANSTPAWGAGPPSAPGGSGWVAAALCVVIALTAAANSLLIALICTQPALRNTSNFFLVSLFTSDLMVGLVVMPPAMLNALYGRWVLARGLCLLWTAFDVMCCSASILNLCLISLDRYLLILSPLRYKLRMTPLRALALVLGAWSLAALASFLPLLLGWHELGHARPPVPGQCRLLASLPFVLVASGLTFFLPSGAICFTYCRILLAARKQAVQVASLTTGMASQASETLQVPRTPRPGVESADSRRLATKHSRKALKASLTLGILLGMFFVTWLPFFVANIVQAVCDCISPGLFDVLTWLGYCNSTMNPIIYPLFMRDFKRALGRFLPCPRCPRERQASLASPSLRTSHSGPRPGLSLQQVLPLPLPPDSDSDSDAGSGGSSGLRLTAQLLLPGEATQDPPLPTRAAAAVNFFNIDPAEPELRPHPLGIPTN
5-hydroxytryptamine receptor 2A, sequence (P28223 whole entry): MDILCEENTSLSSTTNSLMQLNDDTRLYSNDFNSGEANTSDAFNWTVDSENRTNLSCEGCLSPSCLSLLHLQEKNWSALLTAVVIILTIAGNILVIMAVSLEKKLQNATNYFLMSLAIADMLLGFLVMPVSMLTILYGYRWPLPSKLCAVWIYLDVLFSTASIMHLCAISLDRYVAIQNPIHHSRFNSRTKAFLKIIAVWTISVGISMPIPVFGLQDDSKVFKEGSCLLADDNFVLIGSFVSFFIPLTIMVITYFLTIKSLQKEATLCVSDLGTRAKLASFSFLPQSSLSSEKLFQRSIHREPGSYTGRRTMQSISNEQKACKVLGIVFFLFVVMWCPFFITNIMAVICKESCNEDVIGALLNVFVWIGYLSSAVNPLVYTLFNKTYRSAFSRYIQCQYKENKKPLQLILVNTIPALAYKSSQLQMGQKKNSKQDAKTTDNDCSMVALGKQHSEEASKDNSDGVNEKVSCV
D(2) dopamine receptor, sequence (P61169 whole entry): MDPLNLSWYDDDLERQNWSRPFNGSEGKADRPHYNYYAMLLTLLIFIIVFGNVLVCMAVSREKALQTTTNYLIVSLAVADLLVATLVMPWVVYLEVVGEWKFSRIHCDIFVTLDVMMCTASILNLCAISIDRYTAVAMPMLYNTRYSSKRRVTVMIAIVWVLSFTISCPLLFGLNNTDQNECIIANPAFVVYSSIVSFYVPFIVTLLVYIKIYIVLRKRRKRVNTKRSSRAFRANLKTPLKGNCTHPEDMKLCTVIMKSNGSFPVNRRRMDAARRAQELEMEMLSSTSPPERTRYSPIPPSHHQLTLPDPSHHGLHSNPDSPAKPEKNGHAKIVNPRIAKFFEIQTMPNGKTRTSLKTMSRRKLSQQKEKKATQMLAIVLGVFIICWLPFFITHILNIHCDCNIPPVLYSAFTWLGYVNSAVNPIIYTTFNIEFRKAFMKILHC

Turning to `OC(c1ccc(F)cc1)C1CCN(CCc2ccc(F)cc2)CC1` (stereo unspecified), the Ki – broadly, a dissociation constant, usually derived from enzyme kinetics or from competition with a known ligand – in assay [1] is greater than 10000 nM; in assay [2] it was 1032 nM; in assay [3], greater than 10000 nM; in assay [4] it was 503 nM; in assay [5] it was 1340 nM; in assay [6], 1.63 nM.

Consider `O=C(c1ccc(F)cc1)C1CCN(CCc2ccc(I)cc2)CC1`, for which the Ki is 176 nM in assay [1]; 381 nM in assay [2]; 300 nM in assay [3]; 144 nM in assay [4]; 7.32 nM in assay [5]; 3.62 nM in assay [6].

As to `O=C(c1ccc(F)cc1)C1CCN(CCc2ccc(F)cc2)CC1`, the Ki in assay [1] is 453 nM; in assay [2], 614 nM; in assay [3], 3000 nM; in assay [4] it was 493 nM; in assay [5], 63 nM; in assay [6], 9.54 nM.

With `O=C(c1ccc(F)cc1)C1CCN(CCc2cccc(I)c2)CC1`, the Ki in assay [1] came to 51.8 nM; in assay [2], 244 nM; in assay [3], 48.9 nM; in assay [4] it was 16.6 nM; in assay [5] it was 8.76 nM; in assay [6] it was 0.51 nM.

Turning to `O=C(c1ccc(F)cc1)C1CCN(CCc2ccccc2I)CC1`, the Ki in assay [1] turned out to be 1.3 nM; in assay [2], 140 nM; in assay [3], 138 nM; in assay [4], 35.5 nM; in assay [5], 3.68 nM; in assay [6] it was 1.95 nM.

As to `OC(c1ccc(F)cc1)C1CCN(CCc2ccccc2I)CC1` (stereo unspecified), the Ki in assay [1] is greater than 10000 nM; in assay [2], 813 nM; in assay [3], 430 nM; in assay [4] it was 28.6 nM; in assay [5], 101 nM; in assay [6], 0.91 nM.
